According to PMC2659760 (The Journal of organic chemistry, 2009):
“Also recorded” adds a separate entry of the source. Read-outs that look alike come from different tables or passages of the source.

Assays:
[1] = biological target: T1, bovine plasma amine oxidase (BPAO) (Bos taurus, UniProt Q29437); test: Substrate activity with BPAO; type: biochemical; details: kcat/Km relative to BA = 1
T1 sequence (Q29437 17-762): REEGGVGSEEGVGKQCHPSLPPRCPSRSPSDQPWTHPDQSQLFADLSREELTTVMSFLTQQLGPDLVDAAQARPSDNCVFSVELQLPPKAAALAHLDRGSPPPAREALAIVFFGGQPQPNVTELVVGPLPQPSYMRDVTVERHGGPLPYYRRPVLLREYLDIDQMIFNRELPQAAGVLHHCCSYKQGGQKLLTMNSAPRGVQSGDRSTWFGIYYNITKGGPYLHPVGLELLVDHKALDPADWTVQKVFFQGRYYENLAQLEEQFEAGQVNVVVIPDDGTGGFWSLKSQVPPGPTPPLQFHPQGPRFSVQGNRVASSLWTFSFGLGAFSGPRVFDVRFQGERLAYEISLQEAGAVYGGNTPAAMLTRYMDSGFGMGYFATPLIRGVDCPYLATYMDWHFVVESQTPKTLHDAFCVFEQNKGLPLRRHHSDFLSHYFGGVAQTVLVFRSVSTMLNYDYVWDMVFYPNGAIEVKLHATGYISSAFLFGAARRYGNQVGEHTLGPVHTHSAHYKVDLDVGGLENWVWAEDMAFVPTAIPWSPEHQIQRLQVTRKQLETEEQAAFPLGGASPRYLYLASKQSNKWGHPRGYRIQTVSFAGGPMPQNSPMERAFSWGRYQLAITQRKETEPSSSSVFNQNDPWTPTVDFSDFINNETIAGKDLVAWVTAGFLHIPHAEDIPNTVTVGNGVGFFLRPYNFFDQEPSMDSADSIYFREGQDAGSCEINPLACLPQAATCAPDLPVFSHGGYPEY

[2] = Solubility; type: physicochemical
[3] = biological target: T2, BPAO (Bos taurus, UniProt Q29437); details: ref 8d, cited from earlier work
T2 sequence (Q29437 17-762): T1 sequence (Q29437 17-762)

[4] = biological target: T2, BPAO; test: Inhibition of BPAO evaluated with the new fluorometric assay; type: biochemical, bovine
Method in brief: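 BPAO (50 nM) in 0.1 M pH 7.2 phosphate buffer, held 5 min at 2 °C, then given test inhibitor (final 1–10 µM; repeat at 30 °C with 0.125–2 µM). Aliquots taken over time and assayed at 30 °C: 10 µM fluorogenic amine substrate, emission 453 nm (λex 350 nm), 30 s. Residual activity relative to an inhibitor-free control; t1/2 per concentration fed Kitz–Wilson plot.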

[5] = biological target: T2, BPAO; test: Selectivity: initial oxidation velocity with BPAO; type: biochemical, bovine; details: for V0: 30 °C, 250 nm
Method in brief: (§1)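 Purified enzyme was diluted into 20 µM fluorogenic amine substrate in 0.1 M pH 7.2 phosphate buffer, or into 5 mM benzylamine in 50 mM pH 7.2 phosphate buffer, at 30 °C. Absorbance at 250 nm was followed for 30 s. Slopes were converted to nM s−1 using extinction coefficients of the aldehyde products at 250 nm.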

[6] = test system: rat liver monoamine oxidase (MAO-B); test: Selectivity: initial oxidation velocity with rat liver MAO-B; type: biochemical; details: for V0: 30 °C, 250 nm, rat liver mitochondria
Method in brief: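 MAO-B source: isolated rat liver mitochondria, protein by biuret (BSA standard). Thawed suspension in mannitol/sucrose/MOPS pH 7.4 diluted with 0.1 M pH 7.2 phosphate containing 0.25% Triton X-100, warmed to 30 °C. Aliquot added to 20 µM test amine (0.1 M phosphate) or 5 mM benzylamine (50 mM phosphate). A250 followed 30 s at 30 °C; rates via extinction coefficients.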

[7] = biological target: T3, Pichia pastoris lysyl oxidase (PPLO) (Komagataella pastoris, UniProt Q96X16); test: Selectivity: initial oxidation velocity with PPLO; type: biochemical; details: for V0: 30 °C, 250 nm
T3 sequence (Q96X16 19-787): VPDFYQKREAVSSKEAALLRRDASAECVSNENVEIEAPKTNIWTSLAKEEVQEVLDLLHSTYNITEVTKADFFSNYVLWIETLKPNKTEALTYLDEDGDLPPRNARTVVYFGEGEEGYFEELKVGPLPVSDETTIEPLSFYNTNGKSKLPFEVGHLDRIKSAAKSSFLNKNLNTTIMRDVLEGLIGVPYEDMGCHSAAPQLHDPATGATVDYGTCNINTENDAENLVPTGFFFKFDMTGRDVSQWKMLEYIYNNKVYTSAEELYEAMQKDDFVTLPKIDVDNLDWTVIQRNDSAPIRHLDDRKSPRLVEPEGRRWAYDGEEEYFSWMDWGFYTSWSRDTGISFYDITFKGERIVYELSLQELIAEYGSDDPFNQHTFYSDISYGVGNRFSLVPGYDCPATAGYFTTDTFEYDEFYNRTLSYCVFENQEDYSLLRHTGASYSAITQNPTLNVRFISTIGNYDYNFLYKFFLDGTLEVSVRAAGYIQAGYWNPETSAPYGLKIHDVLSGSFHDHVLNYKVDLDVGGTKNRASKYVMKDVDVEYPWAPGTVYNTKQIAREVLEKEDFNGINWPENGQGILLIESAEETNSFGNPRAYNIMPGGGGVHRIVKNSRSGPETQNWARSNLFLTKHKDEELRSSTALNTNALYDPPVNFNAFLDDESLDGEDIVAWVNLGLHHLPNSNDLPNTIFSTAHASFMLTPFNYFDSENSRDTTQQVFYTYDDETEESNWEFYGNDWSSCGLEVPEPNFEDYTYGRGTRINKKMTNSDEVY
Method in brief: as §1

[8] = biological target: Arthrobacter globiformis amine oxidase (AGAO) (Arthrobacter globiformis, UniProt P46881); test: Selectivity: initial oxidation velocity with AGAO; type: biochemical; details: for V0: 30 °C, 250 nm
Method in brief: as §1

[9] = biological target: T4, porcine kidney diamine oxidase (pkDAO) (Sus scrofa, UniProt Q9TRC7); test: Selectivity: initial oxidation velocity with pkDAO; type: biochemical; details: for V0: 37 °C, 250 nm
T4 sequence (Q9TRC7 25-755): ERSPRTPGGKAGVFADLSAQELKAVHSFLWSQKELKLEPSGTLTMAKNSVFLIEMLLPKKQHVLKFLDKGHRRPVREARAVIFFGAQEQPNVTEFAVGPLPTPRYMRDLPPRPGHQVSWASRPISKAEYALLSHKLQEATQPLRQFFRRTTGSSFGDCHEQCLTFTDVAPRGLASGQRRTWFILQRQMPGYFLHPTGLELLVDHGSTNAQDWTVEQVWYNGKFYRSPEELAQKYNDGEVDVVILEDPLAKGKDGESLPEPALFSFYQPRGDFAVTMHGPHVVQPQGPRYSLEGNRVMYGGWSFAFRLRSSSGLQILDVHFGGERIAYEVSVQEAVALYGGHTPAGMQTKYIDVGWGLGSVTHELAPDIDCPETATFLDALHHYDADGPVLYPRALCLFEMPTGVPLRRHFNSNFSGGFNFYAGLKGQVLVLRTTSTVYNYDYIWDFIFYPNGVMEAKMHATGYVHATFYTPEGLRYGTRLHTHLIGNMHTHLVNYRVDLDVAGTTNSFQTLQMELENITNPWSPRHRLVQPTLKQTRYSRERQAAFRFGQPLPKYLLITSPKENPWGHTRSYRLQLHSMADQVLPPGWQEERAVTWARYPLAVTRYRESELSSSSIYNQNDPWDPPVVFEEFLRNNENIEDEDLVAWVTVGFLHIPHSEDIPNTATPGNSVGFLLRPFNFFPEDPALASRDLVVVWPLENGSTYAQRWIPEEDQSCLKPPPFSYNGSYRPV
Method in brief: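 Porcine kidney DAO (from 10 mg/mL stock) in 0.1 M pH 7.2 phosphate buffer, equilibrated at 37 °C. Test amine (final 20 µM) or p-xylylenediamine (final 1.5 mM) was added. Absorbance at 250 nm was read for 30 s at 37 °C. Rates were computed using a literature extinction coefficient for p-(aminomethyl)benzaldehyde.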

[10] = BA 5 mM in 50 mM pH 7.2 phosphate buffer
[11] = 12 20 µM in 0.1 M pH 7.2 phosphate buffer

For Cl.Cl.NCCOc1ccc2cc(CN)ccc2c1 [compound 9, 2-(6-(Aminomethyl)naphthalen-2-yloxy)ethylamine dihydrochloride], the relative activity ([1]; fluorescence spectrophotometry) was 2.9×10^2.
For CNCCOc1ccc2cc(CN)ccc2c1.Cl.Cl [compound 10, (2-(6-(Aminomethyl)naphthalen-2-yloxy)ethyl)methylamine dihydrochloride], the relative activity ([1]; fluorescence spectrophotometry) was 1.5×10^3.
With CN(C)CCOc1ccc2cc(CN)ccc2c1.Cl.Cl [compound 11, (2-(6-(Aminomethyl)naphthalen-2-yloxy)ethyl)dimethylamine dihydrochloride] the relative activity ([1]; fluorescence spectrophotometry) was 3.1×10^3.
For COc1ccc2cc(CN)ccc2c1.Cl [compound 1, 6-Methoxy-2-naphthalenemethaneamine hydrochloride], the “solubility (in words)” value [2] was “poor solubility; also recorded: poorly soluble”, the relative activity ([1]; UV-vis spectrophotometry) was 2.2 and the relative activity ([1]; fluorescence spectrophotometry) was 2.2.
For C=C=CCN [compound 29, 1-Amino-2,3-butadiene], the “slope of the Kitz and Wilson plot” value ([3]; BA assay, 2 °C) is given as 10.2, the IC50 ([3]; read-out: 5 min IC50, BA assay with 1 µM BPAO, previous estimation) is given as 1250 nM and the “slope of the Kitz and Wilson plot” value ([4]; inactivation at 2 °C, BPAO 50 nM) is given as 10.8. It also gave an IC50 ([4]; read-out: 5 min IC50, 30 °C) of 250 nM and an IC50 ([4]; read-out: 10 min IC50, 30 °C) of 125 nM.
NCc1ccccc1 [BA, benzylamine, reference compound] showed a V0 [5, 10] of 82.8 nM/s, a V0 [6, 10] of 103.1 nM/s and a relative activity ([1]; UV-vis spectrophotometry) of 1. The V0 [7, 10] was 67.2 nM/s and the V0 [8, 10] was 54.7 nM/s.
NCc1ccc(CN)cc1 [PXDA, p-xylylenediamine, reference compound] gave a V0 ([9]; PXDA 1.5 mM in 0.1 M pH 7.2 phosphate buffer) of 51.8 nM/s.
In the case of C[N+](C)(C)CCOc1ccc2cc(CN)ccc2c1.Cl.[Cl-] [compound 12, (2-(6-(Aminomethyl)naphthalen-2-yloxy)ethyl)trimethylammonium chloride hydrochloride], the “substrate activity with BPAO (in words)” value [5] is reported as “metabolized quickly”, the V0 [5, 11] is reported as 62.3 nM/s and the “substrate activity with BPAO (in words)” value ([5]; listed as ANETA) is reported as “good substrate”. For the same compound, the “substrate activity with MAO-B (in words)” value [6] was “no significant substrate activity”, the V0 [6, 11] was 0.6 nM/s and the “substrate activity with MAO-B (in words)” value ([6]; listed as ANETA) was “not a substrate”. The “substrate activity with pkDAO (in words)” value [9] was “no significant substrate activity”, the V0 [9, 11] was 1.0 nM/s and the “substrate activity with pkDAO (in words)” value ([9]; listed as ANETA) was “not a substrate”. The relative activity ([1]; fluorescence spectrophotometry) was 5.4×10^3, the V0 [7, 11] was 24.8 nM/s and the “substrate activity with PPLO (in words)” value ([7]; compared with BPAO) was “comparable rate”. The “substrate activity with AGAO (in words)” value [8] was “no significant substrate activity” and the V0 [8, 11] was 1.3 nM/s.
